# pIC50: −log10 of the molar value. Calls of active or inactive are those of the source. The calls are words filed in the database; no cut-off is given here.
# Experiments:
# [1] = (§1) Cytotoxicity against human PC3 cells after 72 hrs by MTT assay; type: functional, cell-based; settings: PC-3, 72 h
# Procedure, shortened: (§2)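 Cells kept as adherent monolayers in DMEM with 10% FBS, 37°C, 5% CO2. Trypsin-harvested, seeded at 5 × 10^3 cells/well, then exposed to compound at 0.1 to 100 µM for 72 h. MTT (4 mg/ml) added for 4 h, formazan dissolved in DMSO, absorbance read at 570 nm. At least three experiments, each in triplicate; mean±SD.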
# [2] = tested on: PC-3; test: as §1; type: functional, cell-based; procedure, shortened: as §2
# [3] = tested on: DU-145; test: Potency index, ratio of IC50 for hispolon to IC50 for compound for human DU145 cells after 72 hrs by MTT assay; type: functional
# Procedure, shortened: (§3)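 Ratio of the hispolon IC50 to the analog IC50 in the same cancer line. Both IC50s come from the 72 h MTT assay (0.1–100 µM), with survival curves fitted by the Bliss method.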
# [4] = tested on: DU-145; test: Cytotoxicity against human DU145 cells after 72 hrs by MTT assay; type: functional, cell-based; procedure, shortened: as §2
# [5] = tested on: HCT-116; test: Reduction in mitochondrial membrane potential in human HCT116 cells at 0.5 uM after 4 hrs by Mitotracker red staining based flow cytometry (reference value: 27.56%); type: functional; parameters: scale not given: the % may be the effect or the level left
# Procedure, shortened: (§4)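 HCT-116 cells in 6-well plates, exposed in complete medium with or without compound (0.5 or 5 µM) for 4 h. Harvested and stained with MitoTracker Red for 30 min at 37°C, washed in PBS, then given Alexa Fluor 488 annexin V in annexin-binding buffer for 15 min. Flow cytometry with emission read at 530 and 585 nm; quadrant analysis against untreated control.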
# [6] = tested on: HCT-116; test: Reduction in mitochondrial membrane potential in human HCT116 cells after 4 hrs by Mitotracker red staining based flow cytometry (reference value: 27.56%); type: functional, cell-based; procedure, shortened: as §4
# [7] = tested on: HCT-116; test: Induction of morphological changes in human HCT116 cells assessed as increase in cell size at 1 uM after 68 hrs by inverted microscopy; type: functional, cell-based
# Procedure, shortened: (§5)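 Cells grown in DMEM/10% FBS and treated in triplicate for 68 h. Photographed with an inverted microscope at 20X alongside untreated wells. Images scored double-blind for cell size, shape, number and debris.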
# [8] = (§6) Cytotoxicity against human S1 cells after 72 hrs by MTT assay; type: functional, cell-based; settings: S1, 72 h; procedure, shortened: as §2
# [9] = tested on: S1; test: as §6; type: functional, cell-based; procedure, shortened: as §2
# [10] = tested on: HCT-116; test: Reduction in mitochondrial membrane potential in human HCT116 cells at 5 uM after 4 hrs by Mitotracker red staining based flow cytometry (reference value: 27.56%); type: functional; parameters: scale not given: the % may be the effect or the level left; procedure, shortened: as §4
# [11] = tested on: HCT-116; test: Potency index, ratio of IC50 for hispolon to IC50 for compound for human HCT116 cells after 72 hrs by MTT assay; type: functional; procedure, shortened: as §3
# [12] = tested on: HEK293; test: Ratio of IC50 for HEK293 cells expressing pcDNA3.1 to IC50 for human HCT116 cells
# Procedure, shortened: (§7)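 Selectivity ratio of the IC50 in empty-vector HEK293/pcDNA3.1 cells to the IC50 in each cancer line. IC50s from the 72 h MTT assay (0.1–100 µM, Bliss method, ≥3 experiments in triplicate).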
# [13] = tested on: HEK293; test: Cytotoxicity against HEK293 cells expressing ABCB1 after 72 hrs by MTT assay; type: functional, cell-based; settings: Homo sapiens, HEK293, 72 h; procedure, shortened: as §2
# [14] = tested on: MCF7; test: Cytotoxicity against human MCF7 cells after 72 hrs by MTT assay; type: functional, cell-based; settings: for pIC50: MCF7, 72 h; procedure, shortened: as §2
# [15] = tested on: HEK293; test: Resistance index, ratio of IC50 for HEK293 cells expressing ABCB1 to IC50 for HEK293 cells expressing pcDNA3.1; parameters: species or system Homo sapiens
# Procedure, shortened: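 Fold resistance is the IC50 in P-glycoprotein-overexpressing HEK293/ABCB1 cells divided by the IC50 in empty-vector HEK293/pcDNA3.1 cells. IC50s from the 72 h MTT assay; paclitaxel was the positive-control ABCB1 substrate.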
# [16] = tested on: MDCK; test: Cytotoxicity against MDCK cells after 72 hrs by MTT assay; type: cell-based; settings: Canis lupus familiaris; procedure, shortened: as §2
# [17] = tested on: MDA-MB-231; test: Cytotoxicity against human MDA-MB-231 cells after 72 hrs by MTT assay; type: functional, cell-based; settings: for pIC50: MDA-MB-231, 72 h; procedure, shortened: as §2
# [18] = Potency index, ratio of IC50 for hispolon to IC50 for compound for human S1 cells after 72 hrs by MTT assay; type: functional; procedure, shortened: as §3
# [19] = tested on: PC-3; test: Potency index, ratio of IC50 for hispolon to IC50 for compound for human PC3 cells after 72 hrs by MTT assay; type: functional; procedure, shortened: as §3
# [20] = (§8) Cytotoxicity against human HCT116 cells after 72 hrs by MTT assay; type: functional, cell-based; settings: HCT-116, 72 h; procedure, shortened: as §2
# [21] = tested on: HCT-116; test: as §8; type: functional, cell-based; procedure, shortened: as §2
# [22] = tested on: HCT-116; test: Induction of apoptosis in human HCT116 cells at 5 uM after 4 hrs by Alexa fluor 488 annexin V staining based flow cytometry (reference value: 5.58%); type: functional; procedure, shortened: as §4
# [23] = tested on: HEK293; test: Cytotoxicity against HEK293 cells expressing pcDNA3.1 after 72 hrs by MTT assay; type: cell-based; settings: Homo sapiens, HEK293, 72 h; procedure, shortened: as §2
# [24] = tested on: HEK293; test: Ratio of IC50 for HEK293 cells expressing pcDNA3.1 to IC50 for human DU145 cells; procedure, shortened: as §7
# [25] = tested on: HCT-116; test: Induction of apoptosis in human HCT116 cells at 0.5 uM after 4 hrs by Alexa fluor 488 annexin V staining based flow cytometry (reference value: 5.58%); type: functional; procedure, shortened: as §4
# [26] = tested on: HEK293; test: Ratio of IC50 for HEK293 cells expressing pcDNA3.1 to IC50 for human PC3 cells; procedure, shortened: as §7
# [27] = tested on: PC-3; test: Induction of morphological changes in human PC3 cells assessed as increase in cell size at 1 uM after 68 hrs by inverted microscopy; type: functional, cell-based; procedure, shortened: as §5
# [28] = tested on: HEK293; test: Ratio of IC50 for HEK293 cells expressing pcDNA3.1 to IC50 for human S1 cells; procedure, shortened: as §7
# [29] = tested on: HCT-116; test: Induction of morphological changes in human HCT116 cells up to 100 uM after 68 hrs by inverted microscopy; type: functional, cell-based; procedure, shortened: as §5
# [30] = tested on: PC-3; test: Induction of morphological changes in human PC3 cells up to 100 uM after 68 hrs by inverted microscopy; type: functional, cell-based; procedure, shortened: as §5
structure (smiles),measurement,setting,value
COc1cc(/C=C/C(=O)CC(C)=O)ccc1O,pIC50,[1],5.20
same,Activity,[2],Dose-dependent effect
same,Ratio IC50,[3],5.5
same,Activity,[4],Dose-dependent effect
same,pIC50,"[4]; DU-145, 72 h",5.28
same,Activity,[5],84.88%
same,Activity,[6],Dose-dependent effect
same,Activity,[7],Active
same,pIC50,[8],5.74
same,Activity,[9],Dose-dependent effect
same,Activity,[10],72.74%
same,Ratio IC50,[11],3.7
same,Ratio IC50,[12],11
same,pIC50,[13],4.72
same,Activity,[14],Dose-dependent effect
same,pIC50,[14],5.13
same,Ratio IC50,[15],1.2
same,pIC50,[16],4.88
same,Activity,[17],Dose-dependent effect
same,pIC50,[17],5.01
same,Ratio IC50,[18],4.7
same,Ratio IC50,[19],2
same,pIC50,[20],5.85
same,Activity,[21],Dose-dependent effect
same,Activity,[22],11.69%
same,pIC50,[23],4.80
same,Ratio IC50,[24],3
same,Activity,[25],2.64%
same,Ratio IC50,[26],2
same,Activity,[27],Active
same,Ratio IC50,[28],9
COc1cc(CCC(=O)CC(C)=O)ccc1O,pIC50,[1],< 4.00
same,pIC50,[8],4.01
same,pIC50,[13],4.03
same,pIC50,[14],< 4.00
same,Activity,[29],inactive
same,Ratio IC50,[15],1
same,pIC50,[16],4.14
same,pIC50,[17],< 4.00
same,pIC50,[20],4.09
same,Activity,[30],inactive

# Reference: ChEMBL document CHEMBL3400039, “Design, synthesis and in vitro cell-based evaluation of the anti-cancer activities of hispolon analogs” (Bioorg Med Chem, 2015)
